This is an account of results in ChEMBL document CHEMBL1122688, “Antimycotic azoles. 7. Synthesis and antifungal properties of a series of novel triazol-3-ones” (1984).

A value given as a limit tells only on which side of the number the result lay.

In one assay the test system is Trichophyton rubrum. Nature of the assay: In vitro antifungal activity against Trichophyton rubrum. The format is functional. A digest of the protocol:
(§1)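 Fungal growth-inhibition screen (Godefroi method) against dermatophytes, yeasts, moulds and other fungi. The value is the lowest concentration (µg/mL) giving total inhibition of growth, tested up to 100 µg/mL.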

In another assay the test system is Trichophyton benhamiae. Nature of the assay: In vitro antifungal activity against Trichophyton mentagrophytes. The format is functional, Arthroderma benhamiae. The gist of the method:
as §1

A short description of assay [1]: In vivo activity against vaginal candidoses in rats, measured as the ratio of animals cured/animals infected (C/I) at dose 2.5 mg/kg; C/I = 0/2. It is filed as functional.
For the next assay, the system named is Sporothrix schenckii. Put plainly: In vitro antifungal activity against Sporothrix schenck ii. It is filed as functional. A digest of the protocol: as §1
Assay [2] can be described thus: In vivo activity against microsporosis guinea pig, measured as the ratio of animals cured/animals infected (C/I) at dose 20 mg/kg; C/I = 1/6.
Another assay concerns Aspergillus fumigatus. Put plainly: In vitro antifungal activity against Aspergillus fumigatus. The format is functional. The gist of the method:
as §1

For a further assay, the system named is Candida tropicalis. Nature of the assay: In vitro antifungal activity against Candida tropicalis. The format is functional. The gist of the method: as §1
A further assay has as its system Candida albicans. Nature of the assay: In vitro antifungal activity against Candida albicans. The format is functional. A digest of the protocol: as §1
The test system of a further assay is Cryptococcus neoformans. Put plainly: In vitro antifungal activity against Cryptococcus neoformans. It is filed as functional. The gist of the method: as §1
For a further assay, the system named is Microsporum canis. Nature of the assay: In vitro antifungal activity against Microsporum canis. It is filed as functional. The gist of the method: as §1
Another assay concerns Phialophora verrucosa. Put plainly: In vitro antifungal activity against Phialophora verrucosa. It is filed as functional. A digest of the protocol:
as §1

A further assay deals with Saprolegnia. Nature of the assay: In vitro antifungal activity against Saprolegnia sp. It is filed as functional. A digest of the protocol: as §1
The nature of assay [3]: In vitro antifungal activity against Mucor sp. It is filed as functional. A digest of the protocol:
as §1

Assay [4] is described as follows: In vivo activity against microsporosis guinea pig, measured as the ratio of animals cured/animals infected (C/I) at dose 10 mg/kg; C/I = 1/4. It is filed as functional.
Assay [5] is described as follows: In vivo activity against vaginal candidoses in rats, measured as the ratio of animals cured/animals infected (C/I) at dose 2.5 mg/kg; C/I = 1/2. The format is functional.
A short description of assay [6]: In vivo activity against vaginal candidoses in rats, measured as the ratio of animals cured/animals infected (C/I) at dose 2.5 mg/kg; C/I = 1/4. It is filed as functional.
Assay [7] can be described thus: In vivo activity against vaginal candidoses in rats, measured as the ratio of animals cured/animals infected (C/I) at dose 0.63 mg/kg; C/I = 0/2. It is filed as functional.
Assay [8] can be described thus: In vivo activity against vaginal candidoses in rats, measured as the ratio of animals cured/animals infected (C/I) at dose 0.63 mg/kg; 1/6. It is filed as functional.
Assay [9] is described as follows: In vivo activity against microsporosis guinea pig, measured as the ratio of animals cured/animals infected (C/I) at dose 1.25 mg/kg; 0/4. It is filed as functional.
The nature of assay [10]: In vivo activity against vaginal candidoses in rats, measured as the ratio of animals cured/animals infected (C/I) at dose 2.5 mg/kg; 3/6. It is filed as functional.
Assay [11] in a line: In vivo activity against microsporosis guinea pig, measured as the ratio of animals cured/animals infected (C/I) at dose 2.5 mg/kg; 4/6. The format is functional.
The nature of assay [12]: In vivo activity against microsporosis guinea pig, measured as the ratio of animals cured/animals infected (C/I) at dose 10 mg/kg; 2/2. It is filed as functional.
The nature of assay [13]: In vivo activity against vaginal candidoses in rats, measured as the ratio of animals cured/animals infected (C/I) at dose 1.25 mg/kg; 1/2. It is filed as functional.
Assay [14] is described as follows: In vivo activity against microsporosis guinea pig, measured as the ratio of animals cured/animals infected (C/I) at dose 1.25 mg/kg; C/I = 0/2. The format is functional.
The nature of assay [15]: In vivo activity against microsporosis guinea pig, measured as the ratio of animals cured/animals infected (C/I) at dose 10 mg/kg; C/I = 1/8. The format is functional.
A short description of assay [16]: In vivo activity against microsporosis guinea pig, measured as the ratio of animals cured/animals infected (C/I) at dose 2.5 mg/kg; C/I = 0/2. The format is functional.
In assay [17] the test system is Rattus norvegicus. Nature of the assay: In vivo activity against vaginal candidoses in rats, measured as the ratio of animals cured/animals infected (C/I) at dose 1.25 mg/kg; C/I = 5/6. It is filed as functional.
A short description of assay [18]: In vivo activity against vaginal candidoses in rats, measured as the ratio of animals cured/animals infected (C/I) at dose 0.63 mg/kg; C/I = 4/8. It is filed as functional.
A short description of assay [19]: In vivo activity against vaginal candidoses in rats, measured as the ratio of animals cured/animals infected (C/I) at dose 2.5 mg/kg; C/I = 4/6. The format is functional.
A short description of assay [20]: In vivo activity against vaginal candidoses in rats, measured as the ratio of animals cured/animals infected (C/I) at dose 10 mg/kg; C/I = 2/2. The format is functional.
A short description of assay [21]: In vivo activity against microsporosis guinea pig, measured as the ratio of animals cured/animals infected (C/I) at dose 10 mg/kg; C/I = 4/6. It is filed as functional.
Assay [22] is described as follows: In vivo activity against vaginal candidoses in rats, measured as the ratio of animals cured/animals infected (C/I) at dose 2.5 mg/kg; C/I = 4/8. It is filed as functional.
The nature of assay [23]: In vivo activity against vaginal candidoses in rats, measured as the ratio of animals cured/animals infected (C/I) at dose 0.63 mg/kg; C/I = 0/4. It is filed as functional.
Assay [24] in a line: In vivo activity against vaginal candidoses in rats, measured as the ratio of animals cured/animals infected (C/I) at dose 1.25 mg/kg; C/I = 1/6. It is filed as functional.
Assay [25] in a line: In vivo activity against microsporosis guinea pig, measured as the ratio of animals cured/animals infected (C/I) at dose 2.5 mg/kg; C/I = 0/6. The format is functional.
Assay [26] in a line: In vivo activity against vaginal candidoses in rats, measured as the ratio of animals cured/animals infected (C/I) at dose 10 mg/kg; 1/2. The format is functional.
Assay [27] is described as follows: In vivo activity against vaginal candidoses in rats, measured as the ratio of animals cured/animals infected (C/I) at dose 2.5 mg/kg; 0/2. The format is functional.
A short description of assay [28]: In vivo activity against microsporosis guinea pig, measured as the ratio of animals cured/animals infected (C/I) at dose 20 mg/kg; 0/2. The format is functional.
The test system of assay [29] is Rattus norvegicus. Put plainly: In vivo activity against vaginal candidoses in rats, measured as the ratio of animals cured/animals infected (C/I) at dose 1.25 mg/kg; C/I = 9/10. It is filed as functional.
Assay [30] in a line: In vivo activity against vaginal candidoses in rats, measured as the ratio of animals cured/animals infected (C/I) at dose 2.5 mg/kg; C/I = 9/10. The format is functional.
Assay [31] can be described thus: In vivo activity against vaginal candidoses in rats, measured as the ratio of animals cured/animals infected (C/I) at dose 10 mg/kg; C/I = 6/6. The format is functional.
A short description of assay [32]: In vivo activity against microsporosis guinea pig, measured as the ratio of animals cured/animals infected (C/I) at dose 2.5 mg/kg; C/I = 0/5. It is filed as functional.
Assay [33] in a line: In vivo activity against microsporosis guinea pig, measured as the ratio of animals cured/animals infected (C/I) at dose 1.25 mg/kg; C/I = 0/6. The format is functional.
The nature of assay [34]: In vivo activity against vaginal candidoses in rats, measured as the ratio of animals cured/animals infected (C/I) at dose 0.63 mg/kg; C/I = 3/10. The format is functional.

As for `CCCCn1ncn(-c2ccc(N3CCN(c4ccc(OC[C@@H]5COC(Cn6cncn6)(c6ccc(Cl)cc6Cl)O5)cc4)CC3)cc2)c1=O` (stereo partly drawn), the Inhibition was over 100 µg/mL with Trichophyton rubrum; 100 µg/mL in the assay on Trichophyton benhamiae; over 100 µg/mL in the assay on Sporothrix schenckii; over 100 µg/mL with Aspergillus fumigatus; over 100 µg/mL in the assay on Candida tropicalis; over 100 µg/mL in the assay with Candida albicans. Besides, the Inhibition (with Cryptococcus neoformans; in the assay with Microsporum canis; with Phialophora verrucosa; in the assay with Saprolegnia; in assay [3]) was over 100 µg/mL each time. Also, the C/I ratio in assay [1] is listed as 0; in assay [2] it was 1.
`CCCn1nc(CC)n(-c2ccc(N3CCN(c4ccc(OC[C@@H]5COC(Cn6ccnc6)(c6ccc(Cl)cc6Cl)O5)cc4)CC3)cc2)c1=O` (stereo partly drawn): the Inhibition in the assay on Trichophyton rubrum is 100 µg/mL; in the assay on Trichophyton benhamiae it was 10 µg/mL; with Sporothrix schenckii, over 100 µg/mL; with Aspergillus fumigatus, over 100 µg/mL; with Candida tropicalis, 10 µg/mL; with Candida albicans, 100 µg/mL. Besides, the Inhibition (with Cryptococcus neoformans; in the assay on Microsporum canis; in the assay on Phialophora verrucosa; with Saprolegnia; in [3]) was over 100 µg/mL in each case. Besides, the C/I ratio in assay [4] and in assay [5] was 1 throughout.
`CCCn1nc(C)n(-c2ccc(N3CCN(c4ccc(OC[C@@H]5COC(Cn6cncn6)(c6ccc(Cl)cc6Cl)O5)cc4)CC3)cc2)c1=O` (stereo partly drawn): the C/I ratio in [6] is listed as 1; in assay [7], 0. The Inhibition is over 100 µg/mL in the assay on Trichophyton rubrum; 1 µg/mL in the assay on Trichophyton benhamiae; over 100 µg/mL with Sporothrix schenckii; over 100 µg/mL with Aspergillus fumigatus; 100 µg/mL in the assay with Candida tropicalis; 100 µg/mL in the assay with Candida albicans. The Inhibition in the assay with Cryptococcus neoformans was 100 µg/mL; in the assay with Microsporum canis it was over 100 µg/mL; with Phialophora verrucosa, over 100 µg/mL; in the assay with Saprolegnia, over 100 µg/mL; in assay [3], over 100 µg/mL.
In the case of `C=CCn1ncn(-c2ccc(N3CCN(c4ccc(OC[C@@H]5COC(Cn6cncn6)(c6ccc(Cl)cc6Cl)O5)cc4)CC3)cc2)c1=O` (stereo partly drawn), the C/I ratio is 1 in assay [8]; 0 in assay [9]; 0.5 in assay [10]; 0.667 in assay [11]; 2 in [12]; 1 in assay [13]. Moreover, the Lowest level of total inhibition in the assay with Microsporum canis is over 100 µg/mL.
Take `Cn1ncn(-c2ccc(N3CCN(c4ccc(OC[C@@H]5COC(Cn6cncn6)(c6ccc(Cl)cc6Cl)O5)cc4)CC3)cc2)c1=O` (stereo partly drawn): the C/I ratio in assay [14] was 0; in [15], 1; in assay [16] it was 0; with Rattus norvegicus [17] it was 5; in [18] it was 0.5; in assay [19], 4. Further, in assay [20], the C/I ratio was found to be 1. The Inhibition with Trichophyton rubrum was 10 µg/mL; in the assay on Trichophyton benhamiae it was 1 µg/mL; in the assay on Sporothrix schenckii, over 100 µg/mL; with Aspergillus fumigatus, over 100 µg/mL; in the assay on Candida tropicalis, 10 µg/mL; in the assay on Candida albicans, 100 µg/mL. For the same molecule, the Inhibition in the assay on Cryptococcus neoformans was 100 µg/mL; in the assay with Microsporum canis, over 100 µg/mL; in the assay on Phialophora verrucosa, 100 µg/mL; in the assay with Saprolegnia it was over 100 µg/mL; in [3], over 100 µg/mL.
With `CCCCn1nc(C)n(-c2ccc(N3CCN(c4ccc(OC[C@@H]5COC(Cn6ccnc6)(c6ccc(Cl)cc6Cl)O5)cc4)CC3)cc2)c1=O` (stereo partly drawn), the C/I ratio is 0 in [14]; 0.667 in [21]; 0.5 in assay [22]; 0 in assay [23]; 1 in [24]; 0 in [25]. Also, the Inhibition with Trichophyton rubrum is 10 µg/mL; in the assay on Trichophyton benhamiae, 10 µg/mL; in the assay on Sporothrix schenckii, over 100 µg/mL; with Aspergillus fumigatus it was over 100 µg/mL; in the assay with Candida tropicalis, 1 µg/mL; in the assay with Candida albicans, 100 µg/mL. The Inhibition was 100 µg/mL with Cryptococcus neoformans; over 100 µg/mL in the assay with Microsporum canis; over 100 µg/mL in the assay with Phialophora verrucosa; over 100 µg/mL in the assay on Saprolegnia; over 100 µg/mL in assay [3].
Regarding `CC(=O)N1CCN(c2ccc(OC[C@@H]3COC(Cn4cncn4)(c4ccc(Cl)cc4Cl)O3)cc2)CC1` (stereo partly drawn), the C/I ratio in assay [26] is on record as 1; in assay [27], 0; in assay [28], 0. In the assay with Microsporum canis, this molecule showed an Inhibition of 100 µg/mL.
As for `CCCn1ncn(-c2ccc(N3CCN(c4ccc(OC[C@@H]5COC(Cn6cncn6)(c6ccc(Cl)cc6Cl)O5)cc4)CC3)cc2)c1=O` (stereo partly drawn), the Inhibition in the assay on Trichophyton rubrum was 1 µg/mL; in the assay with Trichophyton benhamiae, 100 µg/mL; in the assay on Sporothrix schenckii, over 100 µg/mL; with Aspergillus fumigatus, over 100 µg/mL; in the assay with Candida tropicalis, 100 µg/mL; in the assay on Candida albicans, over 100 µg/mL. For the same molecule, the Inhibition in the assay with Cryptococcus neoformans was 100 µg/mL; in the assay with Microsporum canis, over 100 µg/mL; in the assay on Phialophora verrucosa, over 100 µg/mL; with Saprolegnia, over 100 µg/mL; in assay [3], over 100 µg/mL. Besides, the C/I ratio came out at 0.9 in the assay on Rattus norvegicus [29]; 1 in [15]; 9 in [30]; 6 in assay [31]; 0 in assay [32]; 0 in [33]. Moreover, the C/I ratio in [34] amounted to 0.3.
